# pIC50: −log10 of the molar value. Calls of active or inactive are those of the source. The calls are words filed in the database; no cut-off is given here.
# What was measured:
# N2a695 [1] = test: Inhibition of amyloid beta 40 production in mouse N2a695 cells at 10 uM incubated for 6 hrs by ELISA relative to control; type: cell-based
# Method in brief: (§1)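 Human APP695-expressing N2a695 cells (4.0 × 10^5–4.5 × 10^5 cells/mL, 90–95% confluent) given 10 μM final compound for 6 h at 37 °C, 5% CO2. Media assayed by human Aβ40/Aβ42 sandwich ELISA (Aβ40 media diluted 5–10×, Aβ42 undiluted); levels compared with DMSO vehicle. At least two experiments in duplicate or triplicate.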
# N2a695 [2] = test: Inhibition of amyloid beta 42 production in mouse N2a695 cells at 10 uM incubated for 6 hrs by ELISA relative to control; type: cell-based; method in brief: as §1
# [3] = Cytotoxicity against mouse N2a695 cells assessed as reduction in cell viability at 10 uM incubated for 24 hrs by MTT assay; type: cell-based; conditions: n2a695, 24 h
# Method in brief: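 N2a cells exposed to 10 μM compound for 24 h; viable cell number determined by MTT assay.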
# N2a695 [4] = test: Increase in APP fragmentation in mouse N2a695 cells at 10 uM incubated for 6 hrs by Western blot analysis; type: functional, cell-based
# Method in brief: (§2)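 N2a695 cells (4.0 × 10^5–4.5 × 10^5 cells/mL, 90–95% confluent) treated with 10 μM final compound for 6 h at 37 °C, 5% CO2. Lysates run on SDS-PAGE; membrane fixed with 0.25% glutaraldehyde in PBS, blocked in milk PBST, probed with RU369 (APP C-terminus antibody), HRP secondary, ECL detection; APP-CTF bands quantified versus DMSO control.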
# N2a695 [5] = test: Increase in APP-CTF fragmentation in mouse N2a695 cells at 10 uM incubated for 6 hrs by Western blot analysis; type: functional, cell-based; method in brief: as §2
# [6] = Inhibition of gamma secretase in mouse N2a695 cells using Sb4 substrate incubated for 3 hrs by ELISA; conditions: N2a695, 3 h
# N2a695 [7] = test: Effect on TTR-induced amyloid beta aggregation inhibition in mouse N2a695 cells measured for 4 hrs by fluorescence correlation spectroscopic analysis; type: functional, cell-based
# N2a695 [8] = test: Inhibition of amyloid beta aggregation in mouse N2a695 cells measured for 4 hrs by fluorescence correlation spectroscopic analysis; type: cell-based
# [9] = Plasma concentration in 5XFAD mouse at 50 mg/kg, po measured after 15 days by LC-MS/MS analysis; type: ADME, organism-based; conditions: time 15 day
# Method in brief: (§3)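 Dosed via drinking water for 15 days (50 mg/kg) in 3-month-old 5xFAD mice, n = 3. Blood and brain tissue collected on day 15; parent amide and its hydrolysis product tafamidis quantified in plasma and brain extracts by LC-MS/MS.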
# [10] = Brain concentration in 5XFAD mouse at 50 mg/kg, po measured after 15 days by LC-MS/MS analysis; type: ADME, organism-based; conditions: time 15 day, read-out: Ct; method in brief: as §3
# [11] = biological target: Transthyretin (Homo sapiens) (UniProt P02766); test: Stabilization of recombinant dual FLAG-tagged wild type TTR (unknown origin) in plasma blood at < 30 uM incubated for 48 hrs by ion exchange chromatographic method; type: cell-free; conditions: dose microM <30, time 48.0 hrs
# [12] = Metabolic stability in mouse liver microsomes assessed as parent compound remaining after 0.5 hrs by LC-MS/MS analysis relative to control; type: ADME, Microsome; conditions: read-out: Stabilty
# Method in brief: (§4)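 Compound at 1 or 10 μM incubated with mouse or human liver microsomes at 25 °C for 30 and 60 min; remaining parent quantified by LC-MS/MS.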
# [13] = Metabolic stability in CD1 mouse liver microsomes assessed as parent compound remaining at 10 uM measured after 0.5 hrs by LC-MS/MS analysis relative to control; type: ADME, Microsome; conditions: read-out: Stabilty; method in brief: as §4
# [14] = Metabolic stability in CD1 mouse liver microsomes assessed as parent compound remaining at 1 uM measured after 1 hr by LC-MS/MS analysis relative to control; type: ADME, Microsome; conditions: read-out: Stabilty; method in brief: as §4
# [15] = Metabolic stability in CD1 mouse liver microsomes assessed as parent compound remaining at 10 uM measured after 1 hr by LC-MS/MS analysis relative to control; type: ADME, Microsome; conditions: read-out: Stabilty; method in brief: as §4
# [16] = Metabolic stability in human liver microsomes assessed as parent compound remaining at 1 uM measured after 0.5 hrs by LC-MS/MS analysis relative to control; type: ADME, Microsome; conditions: read-out: Stabilty; method in brief: as §4
# [17] = Metabolic stability in human liver microsomes assessed as parent compound remaining at 1 uM measured after 1 hr by LC-MS/MS analysis relative to control; type: ADME, Microsome; conditions: read-out: Stabilty; method in brief: as §4
pIC50 [6],concentration at 360 h [9],concentration at 360 h [10],Activity [11],Stability [11],"remaining at 0.5 h, 1 µM [12]","remaining at 0.5 h, 1 µM [13]","remaining at 1 h, 1 µM [14]","remaining at 1 h, 1 µM [15]","remaining at 0.5 h, 1 µM [16]","remaining at 1 h, 1 µM [17]",Compound,inhibition (N2a695 [1]),inhibition (N2a695 [2]),Activity [3],Activity (N2a695 [4]),Activity (N2a695 [5]),Activity (N2a695 [7]),inhibition (N2a695 [8])
,,,,,,,,,,,O=C(c1ccc2nc(-c3ccc(C(F)(F)F)cc3)oc2c1)N1CCNCC1,30%,30%,Toxic,Active,Active,,
< 4.52,5.8 µM,223 ng/g,Active,Stable,,,,,,,O=C(O)c1ccc2nc(-c3cc(Cl)cc(Cl)c3)oc2c1 [TAFAMIDIS],,,,inactive,inactive,inactive,inactive
,,,,,,,,,,,O=C(NC1CCNCC1)c1ccc2nc(-c3cc(Cl)cc(Cl)c3)oc2c1,30%,30%,Toxic,Active,Active,,
,,,,,,,,,,,CN(C)CCNC(=O)c1ccc2nc(-c3ccc(C(F)(F)F)cc3)oc2c1,30%,30%,,Active,Active,,
,0.08 µM,137 ng/g,Active,,15.1%,26.7%,2.3%,1.2%,75.4%,70.3%,O=C(c1ccc2nc(-c3cc(Cl)cc(Cl)c3)oc2c1)N1CCNCC1,30%,30%,Non-Toxic,Active,Active,inactive,inactive
